1 compound from ChEMBL document CHEMBL2029221, “Acylprolinamides: a new class of peptide deformylase inhibitors with in vivo antibacterial activity” (Bioorg Med Chem Lett, 2012) can be followed below.

Usually pIC50 stands for the negative decadic logarithm of the IC50, by convention in mol/L. Usually clearance stands for the volume of plasma or blood freed of the substance per unit of time. What is called bioavailability is dose-corrected exposure relative to a reference, in per cent.

Data set [1] deals with Streptococcus pneumoniae. Put plainly: Antibacterial activity against Streptococcus pneumoniae 1629 by broth microdilution method. The format is functional. The method, boiled down:
(§1)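 Broth microdilution following NCCLS document M7-A4. Serial two-fold dilutions from 0.06 to 64 mcg/ml were tested. The MIC was the lowest concentration preventing visible growth, with the endpoint read with the aid of a mirror reader.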
On the technique in general: In broth dilution the organism is exposed to a series of concentrations in liquid medium.

In data set [2] the target is T1, Peptide deformylase (Streptococcus pneumoniae serotype 4 (strain ATCC BAA-334 / TIGR4), UniProt Q9F2F0).
T1 sequence (Q9F2F0 whole entry): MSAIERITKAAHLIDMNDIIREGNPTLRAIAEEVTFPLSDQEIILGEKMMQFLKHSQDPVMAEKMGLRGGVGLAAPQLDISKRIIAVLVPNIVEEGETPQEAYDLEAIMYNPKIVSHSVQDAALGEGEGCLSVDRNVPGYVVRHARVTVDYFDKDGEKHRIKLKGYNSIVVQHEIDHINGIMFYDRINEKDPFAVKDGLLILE
Put plainly: Inhibition of Streptococcus pneumoniae PDF assessed as formate release from fMAS peptide substrate after 20 mins by formate dehydrogenase coupled assay.

The subject of another data set is Canis familiaris. The data set can be described thus: Dose normalized AUC (0 to infinity) in dog at 6.5 mg/kg, po. To be noted: in vivo. The class given is ADME, organism-based, Canis lupus familiaris. Further details: dose 6.5 mg/kg, route oral. In short, it runs like this:
(§2)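 Single-compound pharmacokinetics with n = 3 per species, given i.v. and p.o. Reported measures are plasma clearance after i.v. dosing, dose-normalized AUC(0–inf) after oral dosing, and oral bioavailability.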

Data set [3] can be described thus: Metabolic stability of the compound in human blood assessed as compound remaining at 2000 ng/mL after 2 hrs. To be noted: read-out: Stability. The format is ADME, tissue-based. In short, it runs like this:
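Samples (n = 3) were spiked into fresh human blood at 2000 ng/mL, incubated at 37 °C for 120 min, and reported as % recovered at 2 h.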

The subject of a further data set is Enterococcus faecalis. Put plainly: Antibacterial activity against Enterococcus faecalis 7 by broth microdilution method. The class given is functional. In short, it runs like this:
as §1

In data set [4] the target is T2, Peptide deformylase (Staphylococcus aureus, UniProt P68826).
T2 sequence (P68826 whole entry): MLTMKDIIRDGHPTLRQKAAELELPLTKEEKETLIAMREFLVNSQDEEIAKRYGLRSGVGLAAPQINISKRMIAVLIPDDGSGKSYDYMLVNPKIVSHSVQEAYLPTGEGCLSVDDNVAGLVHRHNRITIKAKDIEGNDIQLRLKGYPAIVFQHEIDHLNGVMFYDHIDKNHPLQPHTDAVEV
Put plainly: Inhibition of Staphylococcus aureus PDF assessed as formate release from fMAS peptide substrate after 20 mins by formate dehydrogenase coupled assay.

The subject of a further data set is Rattus norvegicus. The data set can be described thus: Dose normalized AUC (0 to infinity) in rat at 27.1 mg/kg, po. The format is ADME, organism-based. Also noted: dose 27.1 mg/kg, route oral. The following applies: in vivo. In short, it runs like this:
as §2

For a further data set, the system named is Rhesus monkey. The data set can be described thus: Dose normalized AUC (0 to infinity) in monkey at 5.1 mg/kg, po. The class given is ADME, organism-based, Macaca mulatta. Further details: dose 5.1 mg/kg, route oral. To be noted: in vivo. In short, it runs like this:
as §2

Data set [5] is described as follows: Plasma clearance in dog at 4.5 mg/kg, iv. The format is ADME, organism-based, Canis lupus familiaris. Further details: dose 4.5 mg/kg, route intravenous. The method, boiled down:
as §2

Data set [6] in a line: Plasma clearance in monkey at 3 mg/kg, iv. To be noted: rhesus monkey. Further details: dose 3 mg/kg, route intravenous. The format is ADME, organism-based, Macaca mulatta. The method, boiled down:
as §2

A short description of data set [7]: Oral bioavailability in dog at 6.5 mg/kg. The format is ADME, organism-based, Canis lupus familiaris. The following applies: in vivo. In short, it runs like this: as §2
Another data set has as its system Staphylococcus aureus. Put plainly: Antibacterial activity against Staphylococcus aureus Oxford by broth microdilution method. The format is functional. In short, it runs like this:
as §1

For data set [8], the system named is Haemophilus influenzae. The data set can be described thus: Antibacterial activity against Haemophilus influenzae H128 infected in rat respiratory tract infection model assessed as reduction in bacterial count at 300 mg/kg, po bid for 2 days relative to control. The class given is functional. The method, boiled down:
(§3)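 Rat respiratory tract infection models with oral b.i.d. dosing. Efficacy was read as bacterial lung counts (log10 cfu/mL) compared with non-treated controls.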

The nature of data set [9]: Oral bioavailability in rat at 27.1 mg/kg. The format is ADME, organism-based. To be noted: in vivo. In short, it runs like this: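 Rat oral bioavailability (n = 3) was estimated from a non-crossover study comparing i.v. and p.o. dosing.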
Data set [10] in a line: Oral bioavailability in monkey at 5.1 mg/kg. The format is ADME, organism-based, Macaca mulatta. To be noted: rhesus monkey, in vivo. The method, boiled down:
as §2

A short description of data set [11]: Inhibition of Haemophilus influenzae PDF assessed as formate release from fMAS peptide substrate after 20 mins by formate dehydrogenase coupled assay. In short, it runs like this: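 Coupled assay in which formate released from the fMAS peptide is oxidized by formate dehydrogenase, reducing NAD to NADH, read as the rise in absorbance at 340. Reactions were started by adding PDF and velocities measured for 20 min at 25 °C. Values are the mean of at least 2 runs.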

The subject of data set [12] is Haemophilus influenzae. The data set can be described thus: Antibacterial activity against Haemophilus influenzae Q1 by broth microdilution method. The class given is functional. In short, it runs like this: as §1
The test system of the next data set is Moraxella catarrhalis. The data set can be described thus: Antibacterial activity against Moraxella catarrhalis 1502 by broth microdilution method. The class given is functional. The method, boiled down:
as §1

A short description of data set [13]: Metabolic stability of the compound in rat blood assessed as compound remaining at 2000 ng/mL after 2 hrs. The format is ADME, tissue-based. To be noted: read-out: Stability.
The test system of data set [14] is Streptococcus pneumoniae. Put plainly: Antibacterial activity against Streptococcus pneumoniae 1629 infected in rat respiratory tract infection model assessed as reduction in bacterial count at 75 mg/kg, po bid for 4 days relative to control. The format is functional. The method, boiled down:
as §3

For data set [15], the system named is Streptococcus pneumoniae. Put plainly: Antibacterial activity against Streptococcus pneumoniae 1629 infected in rat respiratory tract infection model assessed as reduction in bacterial count at 150 mg/kg, po bid for 4 days relative to control. The class given is functional. In short, it runs like this: as §3

Molecules are shown by their SMILES. pIC50: −log10 of the molar value. Converted amounts (≈) assume the structure as drawn. A value given as a limit tells only on which side of the number the result lay.

In the case of `CCNC(=O)NC(=O)[C@@H]1CCCN1C(=O)[C@H](CC1CCCC1)CN(O)C=O`, the MIC against Streptococcus pneumoniae [1] was 0.25 µg/mL (≈ 0.654 µM); against Enterococcus faecalis, 2 µg/mL (≈ 5.23 µM); with Staphylococcus aureus, 0.5 µg/mL (≈ 1.31 µM); in the data set with Haemophilus influenzae [12], 0.5 µg/mL (≈ 1.31 µM); in the data set on Moraxella catarrhalis it was at most 0.06 µg/mL. Besides, the figures for the pIC50 (at Peptide deformylase [2]; on Peptide deformylase [4]; in data set [11]) were 9.36, 8.70 and 8.31, respectively. The AUC/dose turned out to be 629.9 ng·h/mL/mg/kg with Canis familiaris, 43.3 ng·h/mL/mg/kg in the data set on Rattus norvegicus and 111.4 ng·h/mL/mg/kg in the data set with Rhesus monkey. For the same compound, the results for the remaining at 2 h, 2000 ng/mL in data set [3] and in data set [13] were 111% and 58.6%, respectively. Further, the clearance in data set [5] was 36.3 mL/min/kg; in data set [6] it was 29.4 mL/min/kg. Besides, the bioavailability in data set [7] stood at 100%; in data set [9], 30%; in [10], 20%. Besides, the log10CFU/ml with Haemophilus influenzae [8] is listed as 4.21; in the data set with Streptococcus pneumoniae [14] it was 3.86; with Streptococcus pneumoniae [15] it was 3.86.
